How the values were obtained:
[1] = test system: Liver; assay: Metabolic stability in human liver S9 fraction assessed as compound degradation at 10 uM after 90 mins by HPLC/MS/MS; type: ADME, subcellular; conditions: s9, 1.5 h
Procedure, shortened: (§1)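 Liver S9 fraction at 3 mg/mL protein in phosphate buffer, test article 1 μM or 10 μM final; 2 min equilibration at 37 °C, then reaction started with 1x NADPH regeneration system. Samples taken from time zero to 90 min into 1% ammonium hydroxide in N-propyl alcohol. Analysed by C8 HPLC with water/isopropyl alcohol (0.1% formic acid) gradient and ESI-MS. 7-Ethoxycoumarin run as positive control.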

[2] = test system: Liver; assay: Metabolic stability in human liver S9 fraction assessed as compound degradation at 1 uM after 90 mins by HPLC/MS/MS; type: ADME, subcellular; conditions: s9, 1.5 h; procedure, shortened: as §1
[3] = Metabolic stability in human liver S9 fraction assessed as compound remaining at 1 uM after 90 mins by HPLC/MS/MS; type: ADME, subcellular; conditions: read-out: Stability
Procedure, shortened: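 Liver S9 (human or monkey, 3 mg/mL protein, phosphate buffer) with test article at 1 or 10 μM final, pre-equilibrated about 2 min at 37 °C. Started with 1x NADPH regeneration system, sampled 0-90 min into 1% NH4OH in n-propanol. Held cold ≥48 h, centrifuged, C8 LC (water/isopropanol, 0.1% formic acid) with ESI-MS; 7-ethoxycoumarin as activity control.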

[4] = Selectivity index, ratio of CC50 for human HFF cells to EC50 for Vaccinia virus Copenhagen; type: toxicity, cell-based; conditions: read-out: Ratio CC50/EC50
[5] = test system: Vaccinia virus; assay: Antiviral activity against Vaccinia virus Copenhagen infected in human HFF cells after 3 days by plaque reduction assay; type: functional, organism-based; conditions: Orthopoxvirus vaccinia, 72 h
[6] = Selectivity index, ratio of CC50 for human HFF cells to EC50 for Cowpox virus (Brighton Red); type: toxicity, cell-based; conditions: read-out: Ratio CC50/EC50
[7] = test system: HFF; assay: Cytotoxicity against human HFF cells assessed as reduction in cell viability after 7 days by neutral red uptake assay; type: cell-based; conditions: 168 h
Procedure, shortened: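 Uninfected HFF cells seeded at 2.5×10^4/well and grown 24 h to monolayer. Medium replaced by MEM/2% FBS containing graded compound concentrations; 7 d incubation. Cells stained with 0.01% neutral red, absorbance at 540 nm; CC50 interpolated as 50% viability loss.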

[8] = Antiviral activity against Cowpox virus (Brighton Red) infected in human HFF cells after 3 days by plaque reduction assay; type: functional, cell-based; conditions: 72 h
[9] = Selectivity index, ratio of CC50 for african green monkey BSC1 cells to EC50 for Ectromelia virus Moscow; type: toxicity, cell-based, BSC-1; conditions: read-out: Ratio CC50/EC50
[10] = test system: BSC-1; assay: (§2) Cytotoxicity against african green monkey BSC1 cells after 2 to 4 hrs by MTS assay; type: cell-based; conditions: chlorocebus aethiops, bsc-1
Procedure, shortened: (§3)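 BSC-1 cells (5000 per reaction) mixed with serial compound dilutions in DMEM/2% Fetal Clone II, without virus. At the set time point, MTS reagent added for 2-4 h and OD490 read. Viability taken relative to untreated cells; CC50 from concentration versus % viability plot.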

[11] = test system: Ectromelia virus Moscow; assay: Antiviral activity against Ectromelia virus Moscow infected in african green monkey BSC1 cells after 4 to 5 days by plaque reduction assay; type: functional, organism-based; conditions: BSC-1
[12] = as §2; type: cell-based, BSC-1; conditions: chlorocebus aethiops, BSC1 cells; procedure, shortened: as §3
[13] = test system: Liver; assay: Metabolic stability in human liver S9 fraction assessed as compound disappearance at 10 uM after 90 mins by HPLC/MS/MS; type: ADME, subcellular; conditions: s9, 1.5 h; procedure, shortened: as §1
[14] = test system: Liver; assay: Metabolic stability in human liver S9 fraction assessed as compound disappearance at 1 uM after 90 mins by HPLC/MS/MS; type: ADME, subcellular; conditions: s9, 1.5 h; procedure, shortened: as §1
[15] = test system: Liver; type: ADME, subcellular, Cavia porcellus, S9 fraction; conditions: guinea pig, s9, 1.5 h, 10 µM
[16] = test system: Liver; type: ADME, subcellular, Cavia porcellus, S9 fraction; conditions: guinea pig, s9, 1.5 h, 1 µM
[17] = test system: Liver; type: ADME, subcellular, S9 fraction; conditions: rat, s9, 1.5 h, 10 µM
[18] = test system: Liver; type: ADME, subcellular, S9 fraction; conditions: rat, s9, 1.5 h, 1 µM

SMILES	Stability [1]	Stability [2]	remaining at 1.5 h, 1 µM [3] [%]	selectivity ratio [4]	EC50 [5] [nM]	selectivity ratio [6]	CC50 [7] [nM]	EC50 [8] [nM]	selectivity ratio [9]	CC50 [10] [nM]	EC50 [11] [nM]	CC50 [12] [nM]	Stability [13]	Stability [14]	Stability [15]	Stability [16]	Stability [17]	Stability [18]
CC(C)CCCCCCCCCCCCCCOCCCOP(=O)(O)CO[C@H](CO)Cn1cnc2c(N)ncnc21	Stable	Stable	91.3	285	40	285	11400	40	266	11700	44	–	–	–	–	–	–	–
CC(C)CCCCCCCCCCCCCCOCCCOP(=O)(O)CO[C@H](CO)Cn1ccc(N)nc1=O	–	–	–	75	200	150	15000	100	1810	78000	43	–	–	–	–	–	–	–
Nc1ccn(C[C@@H](CO)OCP(=O)(O)OCCCOCCCCCCCCCCCCCCC2CC2)c(=O)n1	–	–	88	187	300	112	56000	500	100	74000	740	–	–	–	–	–	–	–
CCCCCCCCCCCCCCCCCCOC[C@@H](COP(=O)(O)CO[C@H](CO)Cn1ccc(N)nc1=O)OCc1ccccc1	–	–	92.3	118	400	157	47000	300	1100	–	30	35000	–	–	–	–	–	–
CC(C)CCCCCCCCCCCCOCCCOP(=O)(O)CO[C@H](CO)Cn1ccc(N)nc1=O	–	–	–	123	300	123	37000	300	210	82000	390	–	–	–	–	–	–	–
CC(C)CCCCCCCCCCCOCCCOP(=O)(O)CO[C@H](CO)Cn1ccc(N)nc1=O	–	–	–	44	1000	55	44000	800	234	82000	350	–	–	–	–	–	–	–
C=CCCCCCCCCCCCCCCOCCOP(=O)(O)CO[C@H](CO)Cn1cnc2c(N)ncnc21	Unstable	Unstable	–	85	20	85	1700	20	7.2	2320	320	–	–	–	–	–	–	–
CCCCCCCCCCCCCCCCOCCOP(=O)(O)CO[C@H](CO)Cn1cnc2c(N)ncnc21	–	–	–	156	90	156	14000	90	289	40500	140	–	–	–	–	–	–	–
CC(C)CCCCCCCCCCCCCCOCCOP(=O)(O)CO[C@H](CO)Cn1cnc2c(N)ncnc21	–	–	–	250	10	250	2500	10	5960	59600	10	–	–	–	–	–	–	–
CCCCCCCCCCCCCCCCOCCCOP(=O)(O)CO[C@H](CO)Cn1cnc2c(N)ncnc21	Stable	Stable	–	280	–	140	2800	20	1280	84700	66	–	–	–	–	–	–	–
CCCCCCCCCCCCCCCCOCCCOP(=O)(O)CO[C@H](CO)Cn1ccc(N)nc1=O [BRINCIDOFOVIR]	–	–	83.3	313	–	125	25000	200	202	25300	125	–	Stable	Stable	Stable	Stable	Stable	Stable

— ChEMBL document CHEMBL1772955, “Synthesis, metabolic stability and antiviral evaluation of various alkoxyalkyl esters of cidofovir and 9-(S)-[3-hydroxy-2-(phosphonomethoxy)propyl]adenine” (Bioorg Med Chem, 2011)
